The source made the active and inactive calls. The calls are words filed in the database; no cut-off is given here.
What was measured:
[1] = molecular target: Metabotropic glutamate receptor 2 (Homo sapiens, UniProt Q14416); assay: Agonist activity at human mGlu 2 expressed in CHO cells by PAM assay relative to glutamate; format: functional, cell-based
Summary of the method: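 The assay measured [35S]GTPγS binding to membranes from CHO cells expressing human mGluR2. Cells were butyrate-stimulated (5 mM, 24 h) before membranes were prepared. Membranes were preincubated for 30 min at 30 °C in HEPES pH 7.4 buffer (NaCl, MgCl2, 50 μM GDP) with compound (0.3 nM–50 μM, 11 concentrations) plus EC25 glutamate. [35S]GTPγS (0.1 nM final) was then added for 30 min at 30 °C. Bound label was collected by filtration and counted. Runs were done at least in triplicate with duplicate points, and a four-parameter logistic fit gave the values.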

[2] = Metabolic stability of human liver microsomes assessed as compound metabolized at 5 uM after 15 mins; format: ADME, Microsome; conditions: read-out: Drug metabolism
Summary of the method: (§1)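 Test compound at 5 μM incubated 15 min with rat or human liver microsomes; read-out is percent of compound metabolized.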

[3] = Metabolic stability of Sprague-Dawley rat liver microsomes assessed as compound metabolized at 5 uM after 15 mins; format: ADME, Microsome; conditions: read-out: Drug metabolism; summary of the method: as §1
[4] = molecular target: Metabotropic glutamate receptor 1 (Homo sapiens) (UniProt Q13255); assay: Agonist activity at human mGlu 1 expressed in HEK293 cells at 10 uM by Ca+2 assay; format: functional, cell-based
Chain of Metabotropic glutamate receptor 1 (Homo sapiens) (Q13255 19-1194 limits assumed): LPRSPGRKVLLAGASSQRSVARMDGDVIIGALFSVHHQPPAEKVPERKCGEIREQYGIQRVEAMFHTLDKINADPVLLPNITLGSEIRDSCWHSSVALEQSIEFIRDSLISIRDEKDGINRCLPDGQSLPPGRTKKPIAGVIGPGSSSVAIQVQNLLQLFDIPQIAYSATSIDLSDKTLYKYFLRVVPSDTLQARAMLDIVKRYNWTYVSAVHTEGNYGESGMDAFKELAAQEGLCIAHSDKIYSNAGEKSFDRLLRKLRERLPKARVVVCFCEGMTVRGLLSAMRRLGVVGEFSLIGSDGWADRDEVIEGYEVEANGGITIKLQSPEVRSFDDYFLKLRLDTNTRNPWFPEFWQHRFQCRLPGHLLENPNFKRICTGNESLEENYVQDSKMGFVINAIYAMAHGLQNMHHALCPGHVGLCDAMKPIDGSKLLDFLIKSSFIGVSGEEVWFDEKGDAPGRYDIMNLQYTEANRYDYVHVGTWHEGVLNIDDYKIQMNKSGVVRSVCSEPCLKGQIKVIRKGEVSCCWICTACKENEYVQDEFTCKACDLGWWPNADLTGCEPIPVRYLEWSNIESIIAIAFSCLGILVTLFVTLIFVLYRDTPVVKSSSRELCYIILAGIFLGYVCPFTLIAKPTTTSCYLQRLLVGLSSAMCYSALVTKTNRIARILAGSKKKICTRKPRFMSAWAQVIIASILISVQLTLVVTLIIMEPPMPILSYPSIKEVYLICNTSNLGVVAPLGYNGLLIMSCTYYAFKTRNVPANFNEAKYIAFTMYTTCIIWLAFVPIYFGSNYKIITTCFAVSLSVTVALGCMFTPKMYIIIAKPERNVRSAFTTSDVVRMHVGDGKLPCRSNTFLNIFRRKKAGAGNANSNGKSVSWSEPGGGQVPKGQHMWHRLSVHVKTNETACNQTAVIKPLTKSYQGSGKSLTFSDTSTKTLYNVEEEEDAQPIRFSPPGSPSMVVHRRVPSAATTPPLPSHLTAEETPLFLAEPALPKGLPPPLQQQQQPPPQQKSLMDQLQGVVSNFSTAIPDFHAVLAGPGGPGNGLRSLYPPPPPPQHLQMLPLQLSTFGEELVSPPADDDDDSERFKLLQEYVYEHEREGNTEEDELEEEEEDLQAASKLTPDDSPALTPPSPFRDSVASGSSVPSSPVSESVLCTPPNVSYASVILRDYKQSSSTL
Summary of the method: (§2)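 Ca2+ assays on human mGlu1, mGlu3, mGlu5, mGlu7 or mGlu8 receptors, each expressed in HEK293 cells; compound tested at 10 μM for agonist and antagonist activity.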

[5] = molecular target: Metabotropic glutamate receptor 3 (Homo sapiens) (UniProt Q14832); assay: Agonist activity at human mGlu 3 expressed in HEK293 cells at 10 uM by Ca+2 assay; format: functional, cell-based; summary of the method: as §2
[6] = molecular target: Metabotropic glutamate receptor 5 (Homo sapiens) (UniProt P41594); assay: Agonist activity at human mGlu 5 expressed in HEK293 cells at 10 uM by Ca+2 assay; format: functional, cell-based; summary of the method: as §2
Chain of Metabotropic glutamate receptor 5 (Homo sapiens) (P41594 21-1212 limits assumed): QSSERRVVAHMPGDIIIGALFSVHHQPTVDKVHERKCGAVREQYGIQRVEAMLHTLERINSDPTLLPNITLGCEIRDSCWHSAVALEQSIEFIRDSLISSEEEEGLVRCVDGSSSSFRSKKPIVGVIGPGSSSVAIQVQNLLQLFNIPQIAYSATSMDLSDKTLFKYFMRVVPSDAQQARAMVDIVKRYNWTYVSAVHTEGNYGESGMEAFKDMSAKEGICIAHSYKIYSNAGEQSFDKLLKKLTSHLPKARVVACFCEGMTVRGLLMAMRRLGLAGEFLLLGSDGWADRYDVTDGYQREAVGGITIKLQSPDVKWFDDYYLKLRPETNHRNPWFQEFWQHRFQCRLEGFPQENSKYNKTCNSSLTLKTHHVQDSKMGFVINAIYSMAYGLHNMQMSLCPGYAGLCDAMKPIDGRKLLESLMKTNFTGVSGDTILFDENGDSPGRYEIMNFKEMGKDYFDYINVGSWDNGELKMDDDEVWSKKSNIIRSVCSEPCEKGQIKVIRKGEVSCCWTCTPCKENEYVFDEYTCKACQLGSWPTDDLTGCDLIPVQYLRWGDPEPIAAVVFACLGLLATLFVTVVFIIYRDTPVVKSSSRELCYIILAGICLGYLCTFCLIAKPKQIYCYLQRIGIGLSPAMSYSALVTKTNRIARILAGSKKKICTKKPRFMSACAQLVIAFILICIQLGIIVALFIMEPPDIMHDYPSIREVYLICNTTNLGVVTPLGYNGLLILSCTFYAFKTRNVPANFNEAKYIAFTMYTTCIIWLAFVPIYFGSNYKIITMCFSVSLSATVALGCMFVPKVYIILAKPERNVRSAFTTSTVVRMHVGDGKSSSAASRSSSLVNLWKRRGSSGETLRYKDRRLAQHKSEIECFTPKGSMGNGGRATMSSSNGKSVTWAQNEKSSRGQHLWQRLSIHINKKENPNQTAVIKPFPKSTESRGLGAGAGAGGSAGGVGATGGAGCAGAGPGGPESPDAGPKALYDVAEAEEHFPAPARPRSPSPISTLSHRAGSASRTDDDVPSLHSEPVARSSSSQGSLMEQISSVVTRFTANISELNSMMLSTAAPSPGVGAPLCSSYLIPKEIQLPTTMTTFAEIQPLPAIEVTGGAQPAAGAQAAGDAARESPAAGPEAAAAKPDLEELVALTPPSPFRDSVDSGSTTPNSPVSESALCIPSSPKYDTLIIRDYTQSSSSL

[7] = molecular target: Metabotropic glutamate receptor 8 (Homo sapiens) (UniProt O00222); assay: Agonist activity at human mGlu 8 expressed in HEK293 cells at 10 uM by Ca+2 assay; format: functional, cell-based; summary of the method: as §2
[8] = molecular target: Metabotropic glutamate receptor 4 (Homo sapiens) (UniProt Q14833); assay: Agonist activity at human mGlu 4 expressed in L929 cells assessed as [35S]GTPgammaS binding by liquid scintillation counting; format: functional, cell-based
Chain of Metabotropic glutamate receptor 4 (Homo sapiens) (Q14833 whole entry): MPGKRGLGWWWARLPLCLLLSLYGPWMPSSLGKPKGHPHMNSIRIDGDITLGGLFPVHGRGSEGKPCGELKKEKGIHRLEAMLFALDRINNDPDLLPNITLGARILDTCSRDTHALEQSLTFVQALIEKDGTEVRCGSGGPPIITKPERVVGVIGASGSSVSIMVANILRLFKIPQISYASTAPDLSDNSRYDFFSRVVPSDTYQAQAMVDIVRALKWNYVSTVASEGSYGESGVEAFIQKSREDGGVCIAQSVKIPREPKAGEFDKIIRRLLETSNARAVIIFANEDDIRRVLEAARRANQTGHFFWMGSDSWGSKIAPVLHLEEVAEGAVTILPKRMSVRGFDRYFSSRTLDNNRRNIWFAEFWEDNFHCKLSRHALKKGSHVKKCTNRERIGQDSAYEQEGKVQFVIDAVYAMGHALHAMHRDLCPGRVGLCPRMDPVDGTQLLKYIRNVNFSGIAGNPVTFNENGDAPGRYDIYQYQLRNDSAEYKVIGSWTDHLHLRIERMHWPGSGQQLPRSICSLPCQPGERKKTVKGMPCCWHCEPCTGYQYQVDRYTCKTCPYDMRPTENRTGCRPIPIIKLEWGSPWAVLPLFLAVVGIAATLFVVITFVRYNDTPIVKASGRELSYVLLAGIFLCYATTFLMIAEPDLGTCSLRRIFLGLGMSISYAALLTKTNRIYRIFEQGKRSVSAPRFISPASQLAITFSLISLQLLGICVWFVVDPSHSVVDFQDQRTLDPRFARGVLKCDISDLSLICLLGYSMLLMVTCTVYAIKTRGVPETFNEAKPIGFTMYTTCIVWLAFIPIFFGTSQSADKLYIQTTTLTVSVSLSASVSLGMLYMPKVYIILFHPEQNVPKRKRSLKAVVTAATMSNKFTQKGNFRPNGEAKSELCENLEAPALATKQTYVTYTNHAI
Summary of the method: (§3)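 [35S]GTPγS functional assays on human mGlu4 or rat mGlu6 receptors expressed in L929 or CHO cells; agonist and antagonist modes tested at 10 μM.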

[9] = molecular target: Metabotropic glutamate receptor 6 (Rattus norvegicus) (UniProt P35349); assay: Agonist activity at rat mGlu 6 expressed in CHO cells assessed as [35S]GTPgammaS binding by liquid scintillation counting; format: functional, cell-based; summary of the method: as §3
Chain of Metabotropic glutamate receptor 6 (Rattus norvegicus) (P35349 whole entry): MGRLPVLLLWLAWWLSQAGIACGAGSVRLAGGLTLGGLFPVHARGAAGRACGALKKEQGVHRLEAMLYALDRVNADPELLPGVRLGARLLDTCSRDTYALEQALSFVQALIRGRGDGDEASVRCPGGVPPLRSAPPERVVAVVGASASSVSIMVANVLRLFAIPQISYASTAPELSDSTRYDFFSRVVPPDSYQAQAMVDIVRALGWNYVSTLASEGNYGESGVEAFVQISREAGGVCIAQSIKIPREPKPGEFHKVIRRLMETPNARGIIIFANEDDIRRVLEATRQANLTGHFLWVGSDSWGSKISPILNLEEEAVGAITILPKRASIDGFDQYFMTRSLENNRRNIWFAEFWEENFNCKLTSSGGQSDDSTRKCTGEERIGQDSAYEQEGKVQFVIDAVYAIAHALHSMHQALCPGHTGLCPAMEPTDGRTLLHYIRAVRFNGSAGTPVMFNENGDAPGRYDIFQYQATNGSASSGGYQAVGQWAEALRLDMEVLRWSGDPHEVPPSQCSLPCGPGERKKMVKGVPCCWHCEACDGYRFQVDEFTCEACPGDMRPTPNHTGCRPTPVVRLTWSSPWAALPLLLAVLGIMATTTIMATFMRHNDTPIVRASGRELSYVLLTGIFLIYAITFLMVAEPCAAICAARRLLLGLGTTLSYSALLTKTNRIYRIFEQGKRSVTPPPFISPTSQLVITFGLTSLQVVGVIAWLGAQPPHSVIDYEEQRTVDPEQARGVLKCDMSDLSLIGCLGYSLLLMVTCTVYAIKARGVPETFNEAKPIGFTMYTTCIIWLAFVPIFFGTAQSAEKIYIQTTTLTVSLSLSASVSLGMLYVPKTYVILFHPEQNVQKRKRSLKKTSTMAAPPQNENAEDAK

[10] = Tmax in Sprague-Dawley rat at 10 mg/kg, po; format: ADME, organism-based; design: dose 10 mg/kg, route oral; conditions: in vivo
Summary of the method: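 Rat pharmacokinetics in Sprague−Dawley rats: oral 10 mg/kg and intravenous 1.25 mg/kg, formulated in 20% HP-β-CD at pH 4. Plasma profiles used for Cmax, tmax, AUC0−inf and t1/2. Reported as geometric means of at least two runs ± SEM.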

[11] = AUC (0 to infinity) in Sprague-Dawley rat at 10 mg/kg, po; format: ADME, organism-based; design: time infinity, dose 10 mg/kg, route oral; conditions: plasma
Summary of the method: (§4)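 Male Sprague-Dawley rats given 10 mg/kg orally and/or 1.25 mg/kg intravenously; compound formulated in 20% HP-β-CD at pH 4. Cmax, tmax, AUC0−inf, t1/2, clearance and oral bioavailability F derived from plasma levels; geometric mean of at least two runs ± SEM.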

[12] = Half life in Sprague-Dawley rat at 10 mg/kg, po; format: ADME, organism-based; design: dose 10 mg/kg, route oral; conditions: in vivo; summary of the method: as §4
[13] = Drug uptake in Sprague-Dawley rat brain at 10 mg/kg, po after 1 hr; format: ADME, organism-based; design: dose 10 mg/kg, route oral; conditions: read-out: Drug uptake
[14] = Drug uptake in Sprague-Dawley rat brain at 10 mg/kg, po after 2 hrs; format: ADME, organism-based; design: dose 10 mg/kg, route oral; conditions: read-out: Drug uptake
[15] = Drug uptake in Sprague-Dawley rat brain at 10 mg/kg, po after 4 hrs; format: ADME, organism-based; design: dose 10 mg/kg, route oral; conditions: read-out: Drug uptake
[16] = Plasma concentration in Sprague-Dawley rat at 10 mg/kg, po after 1 hr; format: ADME, organism-based; design: dose 10 mg/kg, route oral
[17] = Plasma concentration in Sprague-Dawley rat at 10 mg/kg, po after 2 hrs; format: ADME, organism-based; design: dose 10 mg/kg, route oral
[18] = Plasma concentration in Sprague-Dawley rat at 10 mg/kg, po after 4 hrs; format: ADME, organism-based; design: dose 10 mg/kg, route oral
Summary of the method: (§5)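 Oral dosing of Sprague−Dawley rats at 10 mg/kg, compound in 20% HP-β-CD at pH 4. Brain (ng/g) and plasma (ng/mL) concentrations sampled at the indicated time; brain-to-plasma ratio calculated. Geometric mean of at least two runs ± SEM.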

[19] = Ratio of drug level in brain to plasma of Sprague-Dawley rat at 10 mg/kg, po after 1 hr; format: ADME, organism-based; design: dose 10 mg/kg, route oral; conditions: read-out: BPR; summary of the method: as §5
[20] = Ratio of drug level in brain to plasma of Sprague-Dawley rat at 10 mg/kg, po after 2 hrs; format: ADME, organism-based; design: dose 10 mg/kg, route oral; conditions: read-out: BPR; summary of the method: as §5
[21] = Ratio of drug level in brain to plasma of Sprague-Dawley rat at 10 mg/kg, po after 4 hrs; format: ADME, organism-based; design: dose 10 mg/kg, route oral; conditions: brain and plasma, read-out: BPR; summary of the method: as §5
[22] = molecular target: Metabotropic glutamate receptor 1 (Homo sapiens) (UniProt Q13255); assay: Antagonist activity at human mGlu 1 expressed in HEK293 cells at 10 uM by Ca+2 assay; format: functional, cell-based; summary of the method: as §2
[23] = molecular target: Metabotropic glutamate receptor 3 (Homo sapiens) (UniProt Q14832); assay: Antagonist activity at human mGlu 3 expressed in HEK293 cells at 10 uM by Ca+2 assay; format: functional, cell-based; summary of the method: as §2
[24] = molecular target: Metabotropic glutamate receptor 5 (Homo sapiens) (UniProt P41594); assay: Antagonist activity at human mGlu 5 expressed in HEK293 cells at 10 uM by Ca+2 assay; format: functional, cell-based; summary of the method: as §2
[25] = molecular target: T1, Metabotropic glutamate receptor 7 (Homo sapiens, UniProt Q14831); assay: Antagonist activity at human mGlu 7 expressed in HEK293 cells at 10 uM by Ca+2 assay; format: functional, cell-based; summary of the method: as §2
T1 sequence (Q14831 whole entry): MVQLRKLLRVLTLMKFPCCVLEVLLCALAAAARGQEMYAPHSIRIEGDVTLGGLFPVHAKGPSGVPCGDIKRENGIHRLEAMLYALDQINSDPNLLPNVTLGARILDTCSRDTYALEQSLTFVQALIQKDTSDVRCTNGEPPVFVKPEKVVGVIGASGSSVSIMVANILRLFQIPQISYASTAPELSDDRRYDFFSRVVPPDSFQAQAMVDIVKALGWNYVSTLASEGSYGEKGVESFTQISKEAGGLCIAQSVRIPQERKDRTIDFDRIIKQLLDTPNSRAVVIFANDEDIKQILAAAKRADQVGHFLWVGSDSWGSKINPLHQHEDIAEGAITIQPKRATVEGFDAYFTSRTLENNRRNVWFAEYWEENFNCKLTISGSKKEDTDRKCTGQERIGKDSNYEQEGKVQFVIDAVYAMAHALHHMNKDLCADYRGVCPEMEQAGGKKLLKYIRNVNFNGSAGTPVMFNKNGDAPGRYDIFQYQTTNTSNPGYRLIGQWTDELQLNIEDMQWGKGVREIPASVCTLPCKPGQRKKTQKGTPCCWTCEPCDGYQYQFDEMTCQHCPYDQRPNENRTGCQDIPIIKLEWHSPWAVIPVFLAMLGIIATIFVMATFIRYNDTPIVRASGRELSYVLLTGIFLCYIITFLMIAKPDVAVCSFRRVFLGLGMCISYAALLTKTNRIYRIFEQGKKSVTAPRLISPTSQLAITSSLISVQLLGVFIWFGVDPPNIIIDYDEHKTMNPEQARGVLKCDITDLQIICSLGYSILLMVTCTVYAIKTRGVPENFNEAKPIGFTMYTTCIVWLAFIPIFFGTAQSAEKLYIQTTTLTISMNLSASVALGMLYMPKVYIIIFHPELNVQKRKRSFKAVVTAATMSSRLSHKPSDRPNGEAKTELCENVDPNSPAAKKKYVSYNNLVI

[26] = molecular target: Metabotropic glutamate receptor 8 (Homo sapiens) (UniProt O00222); assay: Antagonist activity at human mGlu 8 expressed in HEK293 cells at 10 uM by Ca+2 assay; format: functional, cell-based; summary of the method: as §2
[27] = molecular target: Metabotropic glutamate receptor 4 (Homo sapiens) (UniProt Q14833); assay: Antagonist activity at human mGlu 4 expressed in L929 cells assessed inhibition of [35S]GTPgammaS binding by liquid scintillation counting; format: functional, cell-based; summary of the method: as §3
[28] = molecular target: Metabotropic glutamate receptor 6 (Rattus norvegicus) (UniProt P35349); assay: Antagonist activity at rat mGlu 6 expressed in CHO cells assessed as inhibition of [35S]GTPgammaS binding by liquid scintillation counting; format: functional, cell-based; summary of the method: as §3
Rattus norvegicus [29] = assay: Effect on sleep-wake cycle in Sprague-Dawley rat EEG model assessed as change in intermediate state at 10 mg/kg, po measured up to 20 hrs relative to control; format: functional, organism-based; design: dose 10 mg/kg
Summary of the method: (§6)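 Male Sprague-Dawley rats (250–300 g) implanted with EEG/EMG/EOG electrodes, 12 h light/dark cycle, n = 8 per group. Baseline 20 h recording after oral saline, then 20 h after oral 10 mg/kg or vehicle (20% CD + 2H2T). 2 s epochs scored into AW, PW, preREM, REM, lSWS, dSWS and averaged per 30 min. Latencies and transitions analysed; Wilcoxon−Mann−Whitney test vs vehicle.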

Rattus norvegicus [30] = assay: Effect on sleep-wake cycle in Sprague-Dawley rat EEG model assessed as change in passive wake at 10 mg/kg, po measured up to 20 hrs relative to control; format: functional, organism-based; design: dose 10 mg/kg; summary of the method: as §6
Rattus norvegicus [31] = assay: Effect on sleep-wake cycle in Sprague-Dawley rat EEG model assessed as change in active wake at 10 mg/kg, po measured up to 20 hrs relative to control; format: functional, organism-based; design: dose 10 mg/kg; summary of the method: as §6
Rattus norvegicus [32] = assay: Effect on sleep-wake cycle in Sprague-Dawley rat EEG model assessed as increase in REM sleep onset latency at 10 mg/kg, po measured up to 2 hrs relative to control; format: functional, organism-based; design: dose 10 mg/kg; summary of the method: as §6
Rattus norvegicus [33] = assay: Effect on sleep-wake cycle in Sprague-Dawley rat EEG model assessed as change in sleep variables at 10 mg/kg, po measured up to 20 hrs relative to control; format: functional, organism-based; design: dose 10 mg/kg; summary of the method: as §6
[34] = molecular target: T1, Metabotropic glutamate receptor 7; assay: Agonist activity at human mGlu 7 expressed in HEK293 cells at 10 uM by Ca+2 assay; format: functional, cell-based; summary of the method: as §2
[35] = Cmax in Sprague-Dawley rat at 10 mg/kg, po; format: ADME, organism-based; design: dose 10 mg/kg, route oral; conditions: in vivo; summary of the method: as §4
Rattus norvegicus [36] = assay: Effect on sleep-wake cycle in Sprague-Dawley rat EEG model assessed as suppression of REM sleep at 10 mg/kg, po measured up to 2 hrs relative to control; format: functional; summary of the method: as §6
Rattus norvegicus [37] = assay: Effect on sleep-wake cycle in Sprague-Dawley rat EEG model assessed as change in light sleep at 10 mg/kg, po measured up to 20 hrs relative to control; format: functional, organism-based; design: dose 10 mg/kg; summary of the method: as §6
Rattus norvegicus [38] = assay: Effect on sleep-wake cycle in Sprague-Dawley rat EEG model assessed as change in deep sleep at 10 mg/kg, po measured up to 20 hrs relative to control; format: functional, organism-based; design: dose 10 mg/kg; summary of the method: as §6
Rattus norvegicus [39] = assay: Effect on sleep-wake cycle in Sprague-Dawley rat EEG model assessed as effect on different vigilance states at 10 mg/kg, po measured up to 20 hrs relative to control; format: functional, organism-based; design: dose 10 mg/kg; summary of the method: as §6
Rattus norvegicus [40] = assay: Effect on sleep-wake cycle in Sprague-Dawley rat EEG model assessed as change in transition from sleep states toward waking at 10 mg/kg, po measured up to 20 hrs relative to control; format: functional, organism-based; design: dose 10 mg/kg; summary of the method: as §6

FC(F)(F)Cc1cnc2c(Cl)c(-c3cc(Cl)c4[nH]ccc4c3)ccn12
Emax [1]: 217%
metabolised at 0.25 h, 5 µM [2]: 10%
metabolised at 0.25 h, 5 µM [3]: 21%
Activity [4]: inactive
Activity [5]: inactive
Activity [6]: inactive
Activity [7]: inactive
Activity [8]: inactive
Activity [9]: inactive
Tmax [10]: 0.8 h
AUC(0-inf) [11]: 1980 ng·h/mL
half-life [12]: 2 h
concentration at 1 h [13]: 538 ng/g
concentration at 2 h [14]: 441 ng/g
concentration at 4 h [15]: 126 ng/g
concentration at 1 h [16]: 414 ng/mL
concentration at 2 h [17]: 364 ng/mL
concentration at 4 h [18]: 168 ng/mL
Kp at 1 h [19]: 1.3
Kp at 2 h [20]: 1.2
Kp at 4 h [21]: 0.8
Activity [22]: inactive
Activity [23]: inactive
Activity [24]: inactive
Activity [25]: inactive
Activity [26]: inactive
Activity [27]: inactive
Activity [28]: inactive
Activity (Rattus norvegicus [29]): inactive
Activity (Rattus norvegicus [30]): inactive
Activity (Rattus norvegicus [31]): inactive
Activity (Rattus norvegicus [32]): Active
Activity (Rattus norvegicus [33]): inactive
Activity [34]: inactive
Cmax [35]: 534 ng/mL
Activity (Rattus norvegicus [36]): 57%
Activity (Rattus norvegicus [37]): inactive
Activity (Rattus norvegicus [38]): inactive
Activity (Rattus norvegicus [39]): inactive
Activity (Rattus norvegicus [40]): inactive

From ChEMBL document CHEMBL2150909, “Imidazo[1,2-a]pyridines: orally active positive allosteric modulators of the metabotropic glutamate 2 receptor” (J Med Chem, 2012)
